NR1D1 modulator = modulators of Rev-erb alpha DNA binding, primary screen, biochemical, FITC-DNA, fluorescence polarization, uHTS; Nuclear receptor subfamily 1 group D member 1 (Homo sapiens), P20393; Rev-erbα–FITC-DNA binding, 90 min; activity, % at 10 µM; 370,000 tested, 0.79% active; AID 1259318, 2017;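 active = activity above about 14%, limit read from the data; passing the limit was not always enough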
NR2E3 ag-1 = NR2E3 agonists in two-hybrid cells, primary screen, cell-based, luminescence, CHO-S, Gal4-NCOR/VP16-NR2E3; Photoreceptor-specific nuclear receptor (Homo sapiens), Q9Y5X4; luciferase; inhibition of corepressor binding, % at 3.98 µM; 360,000 tested, 0.35% active; AID 602229, 2012;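 active = inhibition above the mean of all tested compounds plus 3 SD, cut at about 70% in these data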;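 also: higher means lower luciferase signal from less NR2E3 corepressor binding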
Target sequence (Q9Y5X4 whole entry, looked up, the tested form may be a part): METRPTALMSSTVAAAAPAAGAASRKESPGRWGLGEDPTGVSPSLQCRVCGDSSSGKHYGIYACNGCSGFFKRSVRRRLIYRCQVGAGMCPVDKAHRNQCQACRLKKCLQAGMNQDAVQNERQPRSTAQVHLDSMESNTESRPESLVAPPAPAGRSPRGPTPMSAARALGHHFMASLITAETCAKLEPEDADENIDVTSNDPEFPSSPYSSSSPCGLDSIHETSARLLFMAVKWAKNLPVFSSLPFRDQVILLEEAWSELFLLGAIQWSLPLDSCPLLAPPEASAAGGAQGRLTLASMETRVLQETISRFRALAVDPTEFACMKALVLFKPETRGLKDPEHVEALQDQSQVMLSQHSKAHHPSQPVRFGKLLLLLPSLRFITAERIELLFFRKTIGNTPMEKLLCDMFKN
PG9 binder = binders of HIV-1 gp120 antibody PG9, primary screen, biochemical, TR-FRET; HIV-1 gp120 / PG9 antibody interaction; TR-FRET gp120-PG9 antibody binding; inhibition, % at 6.7 µM; 360,000 tested, 0.43% active; in the data active = inhibition above about 8.5%
NR2E3 ag-2 = inhibitors of NR2E3-RetCOR corepressor binding, primary screen, NR2E3 agonist project, biochemical, TR-FRET, GST-NR2E3, biotin-RetCOR; Photoreceptor-specific nuclear receptor (Homo sapiens), Q9Y5X4; 1536-well; inhibition of corepressor binding, % at 4.78 µM; 320,000 tested, 0.12% active;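 active = percent inhibition above the cutoff of mean plus 3 SD of all tested compounds, set per screening campaign, cut at about 20% in these data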
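Material: NR2E3–RetCOR corepressor complex / Incubation: Compound–protein incubation for 5 h at 4 °C / Dosing: compound at 4.8 µM, single dose / Detection: time-resolved FRET / Benchmarks: high control biotin, low control 0.6% DMSO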
NR2E3 ag confirm = NR2E3 agonist confirmation in cells, cell-based, luminescence, CHO-S two-hybrid | shares compounds with NR2E3 ag-1 | CHO-S mammalian two-hybrid NR2E3-NCOR, luciferase luminescence | inhibition, % at 3.98 µM | 2,300 tested, 51% active;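 active = average inhibition above a cutoff equal to the mean inhibition of all tested compounds plus one SD, cut at about 70% in these data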
GAL4-VP16 luc = GAL4-VP16 reporter modulators, confirmation, counter-screen for NR2E3 agonist project, cell-based, luminescence, CHO-S, high throughput | shares compounds with NR2E3 ag-1 | CHO-S GAL4-VP16 luciferase reporter | 2,300 tested, 29% active | inhibition, % at 3.98 µM;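 active = mean inhibition above a cutoff equal to the average over all tested compounds plus one standard deviation, cut at about 70% in these data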;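 also: luciferase from a UAS reporter driven by GAL4-VP16 transactivation; higher means less reporter light so more repression of VP16 activity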
Numbers stand for hits; . = inactive; / = not tested or not shown. Most compounds without a hit are left out; they make up all but 1.5% or so of the library.

SMILES	NR1D1 modulator	NR2E3 ag-1	PG9 binder	NR2E3 ag-2	NR2E3 ag confirm	GAL4-VP16 luc
Cc1csc(SCC(=O)c2cc(C)n(Cc3cccs3)c2C)n1	.	.	.	.	.	.
COc1ccc(CCNS(=O)(=O)c2ccc(N3CCCC3=O)cc2)cc1	.	.	.	.	/	/
CC(=O)c1c(C)oc2ccc(NS(=O)(=O)c3ccc(C)cc3)cc12	.	80.3	.	.	.	.
COc1ccc2c(C)cc(SCC(=O)Nc3nsc(-c4ccc(C)cc4)n3)nc2c1	.	.	.	.	/	/
O=S(=O)(Nc1cccc(-c2cn3cccnc3n2)c1)c1ccc(-c2ccccc2)cc1	.	.	.	.	.	.
Cc1cc(=O)c2ccc(C(F)(F)F)cc2[nH]1	.	.	.	.	/	/
Cc1ccc(NC(=O)Cc2nn(C)c(=O)c3ccccc23)cc1F	.	.	.	.	90	75
CCCOc1cccc(C2C(C(=O)c3ccc(C)o3)=C(O)C(=O)N2CCN2CCOCC2)c1 (stereo not given)	.	.	.	.	/	/
CCC(c1nnnn1-c1ccc2c(c1)OCCO2)N1CCN(c2ccc(F)cc2)CC1 (stereo not given)	/	.	/	/	.	.
CCCOc1cccc(C2/C(=C(/O)c3ccc4c(c3)CC(C)O4)C(=O)C(=O)N2CCN2CCOCC2)c1 (stereo not given)	.	.	.	.	/	/
COc1ccccc1OCc1ccc(C(=O)Nc2ccccc2)cc1	.	.	.	.	/	/
COC(=O)c1sc(NC(=O)c2cc(-c3ccccc3)nc3ccccc23)c(C#N)c1C	.	.	.	.	.	.
COc1ccccc1CNc1nc(NCc2ccccc2F)c2sccc2n1	/	82	/	/	94	76
O=C(NNc1ccccc1)C(=O)NNS(=O)(=O)c1ccc([N+](=O)[O-])cc1	.	.	.	.	.	.
CC(C)Cn1c(N)c(C(=O)CSc2ccc3c(c2)OCCO3)c(=O)n(C)c1=O	.	.	.	.	92.2	85.0
CC1C/C(=C/c2ccccn2)C(=O)/C(=C/c2ccccn2)C1 (stereo not given)	/	.	/	.	/	/
Cc1ccc(C(=O)Nc2sc(C)c(-c3ccccc3)c2C(N)=O)cc1[N+](=O)[O-]	.	.	.	.	.	.
CCC(=O)N1CCc2cc(Br)c(S(=O)(=O)N3CCCC(C(=O)NC(C)(C)C)C3)cc21 (stereo not given)	.	/	/	/	/	/
CC1CC(C)C(=NNC(N)=O)C(C(O)CC2CCC(=O)NC2=O)C1 (stereo not given)	.	102	.	/	85	.
Cc1ccc(-c2csc(N3CCC[C@@H]3C(=O)NCCn3c(-c4ccncc4)nc4ccccc43)n2)cc1	.	.	.	.	/	/
COC(=O)CCC1NC(=O)C(Cc2c[nH]c3ccccc23)NC(=O)C2CC(=O)OC(C)C(NC(=O)C(C)NC(=O)C3CCCN3C(=O)C3CCCN3C(=O)C(C)NC(C)=O)C(=O)NC(CC(C)C)C(=O)NC(CCCCNC(=O)CCC(C(=O)NC(Cc3ccc(O)cc3)C(=O)O)NC1=O)C(=O)NC(Cc1c[nH]c3ccccc13)C(=O)N1CCCC1C(=O)NC(CO)C(=O)N2 (stereo not given)	.	/	/	/	/	/
CC(=O)Nc1ccc(SCC(=O)c2cc(C)n(-c3ccccc3F)c2C)cc1	.	.	.	.	.	.
Cc1nc2ccccc2n1Cc1ccc(Cl)cc1	.	92	.	.	94	83
CC(C)c1ccc(CC(=O)N2CCC2(C)C(=O)Nc2cnc3ccccc3c2)cc1 (stereo not given)	.	.	.	/	/	/
Cc1cc(C(=O)NNc2ccc(Cl)cc2)no1	.	.	.	.	.	.
SMILES	NR1D1 modulator	NR2E3 ag-1	PG9 binder	NR2E3 ag-2	NR2E3 ag confirm	GAL4-VP16 luc
Cc1oc(-c2ccc3c(c2)OCCO3)cc1C(=O)O	.	.	.	.	.	.
CCCC1OC(c2cc3c(cc2Cl)OCO3)OCC1CC (stereo not given)	.	.	.	/	/	/
OC(c1ccc(Cl)c(F)c1)c1ncc(-c2cccc(F)c2)[nH]1 (stereo not given)	.	73	.	/	.	.
COC(=O)c1sc2nc(C)cc(C)c2c1N	.	.	.	.	/	/
COC(=O)c1cc2c(=O)c3ccccc3oc2nc1C	.	.	.	/	/	/
CN(C)CCCN1C(=O)c2cccc3c(Br)ccc(c23)C1=O	.	.	.	.	/	/
O[C@@H]1COC2C1OC[C@@H]2O (stereo not given in full)	.	/	/	/	/	/
Cc1ccc2c(c1)N(C(=O)CCC(=O)NC1CCCCCC1)CC(C)O2 (stereo not given)	.	.	.	.	/	/
O=C(CCCN1C(=O)S/C(=C\C=C\c2ccccc2)C1=O)Nc1ccc(C(=O)O)cc1	.	.	.	.	.	.
COc1ccc(CN2CCN(CCCc3ccccc3)C(CCO)C2)c(O)c1 (stereo not given)	.	.	.	.	/	/
CC(=O)Nc1ccc(Sc2ccc([N+](=O)[O-])o2)cc1	.	72	.	/	93	.
Cn1c2c(c(=O)n(C)c1=O)C(C(F)(F)F)(C(F)(F)F)N=C(c1ccc(Cl)cc1)N2	/	98	/	.	99	90
CN(C)CC1(C)Cc2ccsc2C1O (stereo not given)	.	.	.	/	/	/
COc1ccc2oc(C(=O)Nc3nnc(C)s3)c(C)c2c1	.	.	.	.	/	/
O=C(NCc1cccnc1)c1ccc(-c2ccc(Cl)cc2)o1	.	.	.	.	/	/
Cc1c(/C(O)=C2/C(=O)C(=O)N(Cc3cccnc3)C2c2ccccn2)cnn1-c1ccccc1 (stereo not given)	.	83.1	.	.	.	.
Brc1ccc2[nH]c3c(N4CCc5ccccc5C4)ncnc3c2c1	/	/	/	.	/	/
O=C(N[C@@H]1C[C@@H]2O[C@@H](CO)CC[C@@H]2O[C@@H]1CCc1ccc(-c2ccccc2)cc1)c1cnccn1	.	/	/	/	/	/
COc1ccc(C2NC(=O)c3ccccc3N2)cc1COc1ccc(NC(C)=O)cc1 (stereo not given)	.	/	/	/	/	/
CCc1nc(CN2CCN(Cc3ccc(F)c(F)c3)C(CCO)C2)c(C)[nH]1 (stereo not given)	.	.	.	.	/	/
Nc1ccc(-c2cc3ccccc3oc2=O)cc1	.	.	.	.	.	.
COC(=O)[C@H](CC(C)C)N(CCCc1cn(Cc2ccc(C)cc2)nn1)S(=O)(=O)c1ccc(F)cc1Br	.	/	/	/	/	/
O=C(COc1ccccc1F)Nc1ccc2c(c1)OCCO2	.	74	.	.	.	.
CCC1(OC(=O)CN(C)C)C(=O)OCc2c1cc1n(c2=O)Cc2cc3c(N)cccc3nc2-1 (stereo not given)	/	.	/	/	84	.
O=C(c1ccc(O)c(Br)c1)c1cc(Br)ccc1O	.	85	.	/	96	74
Cc1ccc(NC(=O)C2(C)CCN2C(=O)Cc2ccc(-c3ccccc3)cc2)cc1 (stereo not given)	.	.	.	/	88	.
Cc1cccc(-c2nc(CSCC(=O)N3CCN(c4ccccn4)CC3)c(C)o2)c1	.	78	.	.	81	.

Screens from PubChem.
